Experimental data: ChEMBL document CHEMBL3120060, “Synthesis, in vitro anticancer evaluation and in silico studies of novel imidazo[2,1-b]thiazole derivatives bearing pyrazole moieties” (2014)

How the values were obtained:
Format in all cases: functional
NCI-H460 = assay: Cytotoxicity against human NCI-H460 cells assessed as cell growth at 10 uM after 48 hrs by SRB assay; details: NCI-H460, 48 h, read-out: Activity
In short: (§1)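 NCI-60 single-dose screen. Cell lines grown in RPMI 1640 with 5% FBS and 2 mM L-glutamine, plated at 5000–40,000 cells/well according to doubling time, then preincubated 24 h at 37 °C in 5% CO2. Compounds dissolved in DMSO, tested at 10^-5 M for 48 h. Adherent cells fixed with cold TCA (10% final) and stained with 0.4% SRB in 1% acetic acid. Growth expressed as percent of untreated control.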

ACHN = assay: Cytotoxicity against human ACHN cells assessed as cell growth at 10 uM after 48 hrs by SRB assay; details: read-out: Activity; in short: as §1
RXF 393 = assay: Cytotoxicity against human RXF393 cells assessed as cell growth at 10 uM after 48 hrs by SRB assay; details: RXF 393, 48 h, read-out: Activity; in short: as §1
NCI-H322M = assay: Cytotoxicity against human NCI-H322M cells assessed as cell growth at 10 uM after 48 hrs by SRB assay; details: read-out: Activity; in short: as §1
NCI-H226 = assay: Cytotoxicity against human NCI-H226 cells assessed as cell growth at 10 uM after 48 hrs by SRB assay; details: NCI-H226, 48 h, read-out: Activity; in short: as §1
MCF7 = assay: Cytotoxicity against human MCF7 cells assessed as cell growth at 10 uM after 48 hrs by SRB assay; details: MCF7, 48 h, read-out: Activity; in short: as §1
OVCAR-3 = assay: Cytotoxicity against human OVCAR3 cells assessed as cell growth at 10 uM after 48 hrs by SRB assay; details: OVCAR-3, 48 h, read-out: Activity; in short: as §1
SN12C = assay: Cytotoxicity against human SN12C cells assessed as cell growth at 10 uM after 48 hrs by SRB assay; details: read-out: Activity; in short: as §1
SW-620 = assay: Cytotoxicity against human SW620 cells assessed as cell growth at 10 uM after 48 hrs by SRB assay; details: SW-620, 48 h, read-out: Activity
In short: (§2)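 NCI-60 single-dose screen at 10^-5 M. Adherent lines are grown in RPMI 1640 with 5% FBS and 2 mM L-glutamine, seeded at 5000–40,000 cells/well by doubling time, and preincubated 24 h at 37 °C in 5% CO2. Drug is added from DMSO stock diluted in medium, then 48 h. Cells are fixed in cold TCA (final 10%) for 60 min and stained with 0.4% SRB in 1% acetic acid. Growth is expressed as % of untreated control using time-zero plates.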

[1] = Cytotoxicity against human Hs578T cells assessed as cell growth at 10 uM after 48 hrs by SRB assay; details: Hs-578T, read-out: Activity; in short: as §1
[2] = Cytotoxicity against human NCI-ADR-RES cells assessed as cell growth at 10 uM after 48 hrs by SRB assay; details: read-out: Activity; in short: as §1
M14 = assay: Cytotoxicity against human M14 cells assessed as cell growth at 10 uM after 48 hrs by SRB assay; details: M14, 48 h, read-out: Activity; in short: as §1
OVCAR-8 = assay: Cytotoxicity against human OVCAR8 cells assessed as cell growth at 10 uM after 48 hrs by SRB assay; details: OVCAR-8, 48 h, read-out: Activity; in short: as §1
UACC-62 = assay: Cytotoxicity against human UACC62 cells assessed as cell growth at 10 uM after 48 hrs by SRB assay; details: UACC-62, 48 h, read-out: Activity; in short: as §2
SK-MEL-28 = assay: Cytotoxicity against human SK-MEL-28 cells assessed as cell growth at 10 uM after 48 hrs by SRB assay; details: SK-MEL-28, 48 h, read-out: Activity; in short: as §1
SF-539 = assay: Cytotoxicity against human SF539 cells assessed as cell growth at 10 uM after 48 hrs by SRB assay; details: SF-539, 48 h, read-out: Activity; in short: as §1
MDA-MB-435 = assay: Cytotoxicity against human MDA-MB-435 cells assessed as cell growth at 10 uM after 48 hrs by SRB assay; details: MDA-MB-435, 48 h, read-out: Activity; in short: as §1
HOP-92 = assay: Cytotoxicity against human HOP92 cells assessed as cell growth at 10 uM after 48 hrs by SRB assay; details: HOP-92, 48 h, read-out: Activity; in short: as §1
CAKI-1 = assay: Cytotoxicity against human CAKI-1 cells assessed as cell growth at 10 uM after 48 hrs by SRB assay; details: CAKI-1, 48 h, read-out: Activity; in short: as §1
RPMI-8226 = assay: Cytotoxicity against human RPMI8226 cells assessed as cell growth at 10 uM after 48 hrs by SRB assay; details: RPMI-8226, 48 h, read-out: Activity; in short: as §1
IGROV-1 = assay: Cytotoxicity against human IGROV1 cells assessed as cell growth at 10 uM after 48 hrs by SRB assay; details: IGROV-1, 48 h, read-out: Activity; in short: as §1
HL-60(TB) = assay: Cytotoxicity against human HL-60(TB) cells assessed as cell growth at 10 uM after 48 hrs by SRB assay; details: HL-60, 48 h, read-out: Activity
In short: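 NCI-60 single-dose screen: cells grown in RPMI 1640 with 5% FBS and 2 mM L-glutamine, plated at 5000–40,000 cells/well, preincubated 24 h at 37 °C, 5% CO2. Compound dissolved in DMSO, tested at 10^-5 M for 48 h. Cells TCA-fixed, sulforhodamine B stained. Growth expressed as percent of untreated control, referenced to time-zero plates.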

HCT-15 = assay: Cytotoxicity against human HCT15 cells assessed as cell growth at 10 uM after 48 hrs by SRB assay; details: HCT-15, 48 h, read-out: Activity; in short: as §1
HOP-62 = assay: Cytotoxicity against human HOP62 cells assessed as cell growth at 10 uM after 48 hrs by SRB assay; details: HOP-62, 48 h, read-out: Activity; in short: as §1
SNB-75 = assay: Cytotoxicity against human SNB75 cells assessed as cell growth at 10 uM after 48 hrs by SRB assay; details: SNB-75, 48 h, read-out: Activity; in short: as §1
MDA-MB-468 = assay: Cytotoxicity against human MDA-MB-468 cells assessed as cell growth at 10 uM after 48 hrs by SRB assay; details: MDA-MB-468, 48 h, read-out: Activity; in short: as §1
DU-145 = assay: Cytotoxicity against human DU145 cells assessed as cell growth at 10 uM after 48 hrs by SRB assay; details: DU-145, 48 h, read-out: Activity; in short: as §1
SK-MEL-2 = assay: Cytotoxicity against human SK-MEL-2 cells assessed as cell growth at 10 uM after 48 hrs by SRB assay; details: SK-MEL-2, 48 h, read-out: Activity; in short: as §1

Compound | growth at 10 µM (NCI-H460) | growth at 10 µM (ACHN) | growth at 10 µM (RXF 393) | growth at 10 µM (NCI-H322M) | growth at 10 µM (NCI-H226) | growth at 10 µM (MCF7) | growth at 10 µM (OVCAR-3) | growth at 10 µM (SN12C) | growth at 10 µM (SW-620) | growth at 10 µM [1] | growth at 10 µM [2] | growth at 10 µM (M14) | growth at 10 µM (OVCAR-8) | growth at 10 µM (UACC-62) | growth at 10 µM (SK-MEL-28) | growth at 10 µM (SF-539) | growth at 10 µM (MDA-MB-435) | growth at 10 µM (HOP-92) | growth at 10 µM (CAKI-1) | growth at 10 µM (RPMI-8226) | further results
Cc1cc(C)n(-c2cn3c(-c4ccc(Cl)cc4)csc3n2)n1 | 101% | 91% | 93.5% | 91% | 81.5% | 85.1% | 107% | 89% | 100% | 94.3% | 100% | 101% | 91.5% | 86.9% | 97.9% | 104% | 94.5% | 74.7% | 78.6% | 68.2% | growth at 10 µM (IGROV-1): 108%; growth at 10 µM (HL-60(TB)): 90.2%; growth at 10 µM (HCT-15): 95.5%; growth at 10 µM (HOP-62): 97.1%; growth at 10 µM (SNB-75): 69.2%; growth at 10 µM (MDA-MB-468): 88.5%; growth at 10 µM (DU-145): 113%; growth at 10 µM (SK-MEL-2): 113%
CC1=NN(c2cn3c(-c4ccccc4)csc3n2)C(=O)C1 | 107% | 91.2% | 109% | 92.1% | 101% | 89.6% | 99.8% | 96% | 104% | 106% | 92.5% | 100% | 105% | 91.1% | 102% | 89.7% | 92.9% | 66.5% | 79.9% | 94.2% | growth at 10 µM (IGROV-1): 88%; growth at 10 µM (HL-60(TB)): 89.2%; growth at 10 µM (HCT-15): 96.7%; growth at 10 µM (HOP-62): 95.3%; growth at 10 µM (SNB-75): 59.4%; growth at 10 µM (MDA-MB-468): 114%; growth at 10 µM (DU-145): 106%; growth at 10 µM (SK-MEL-2): 102%
CC1=NN(c2cn3c(-c4ccc(C)cc4)csc3n2)C(=O)C1 | 105% | 96.9% | 95.9% | 105% | 89.7% | 91.8% | 110% | 96.4% | 105% | 109% | 99.3% | 99.2% | 102% | 74.1% | 98.5% | 102% | 83.6% | 65.5% | 84.5% | 93.6% | growth at 10 µM (IGROV-1): 101%; growth at 10 µM (HL-60(TB)): 110%; growth at 10 µM (HCT-15): 103%; growth at 10 µM (HOP-62): 99.2%; growth at 10 µM (SNB-75): 79.1%; growth at 10 µM (MDA-MB-468): 102%; growth at 10 µM (DU-145): 113%; growth at 10 µM (SK-MEL-2): 114%
O=C1CC(=O)N(c2cn3c(-c4ccc(Cl)cc4)csc3n2)N1 | 104% | 102% | 112% | 83.3% | 103% | 89% | 110% | 88.4% | 104% | 98.3% | 99.3% | 100% | 101% | 90.1% | 95.7% | 101% | 93.7% | 99.4% | 78.9% | 85% | growth at 10 µM (IGROV-1): 117%; growth at 10 µM (HL-60(TB)): 88.1%; growth at 10 µM (HCT-15): 92.9%; growth at 10 µM (HOP-62): 104%; growth at 10 µM (SNB-75): 74.2%; growth at 10 µM (MDA-MB-468): 104%; growth at 10 µM (DU-145): 105%; growth at 10 µM (SK-MEL-2): 101%
